From ChEMBL document CHEMBL3739281, “Identification, synthesis and pharmacological evaluation of novel anti-EV71 agents via cyclophilin A inhibition” (Bioorg Med Chem Lett, 2015) come the findings set out here.

Activity calls are given as the source filed them. No cut-off for these calls is given here.

The target in data set [1] is T1, Peptidyl-prolyl cis-trans isomerase A (Homo sapiens, UniProt P62937). As to the kind of experiment: Inhibition of CypA (unknown origin) assessed as peptidyl-prolyl cis-trans isomerase activity using N-succinyl-Ala-Ala-Pro-Phe-p-nitroanilide as substrate by spectrophotometry.
Target sequence in this assay (P62937 whole entry): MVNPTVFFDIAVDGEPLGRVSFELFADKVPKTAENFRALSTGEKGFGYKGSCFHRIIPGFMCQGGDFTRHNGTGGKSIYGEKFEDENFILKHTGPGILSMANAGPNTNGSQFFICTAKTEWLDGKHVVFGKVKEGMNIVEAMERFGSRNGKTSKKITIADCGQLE
In data set [2] the test system is Enterovirus A71. As to the kind of experiment: Antiviral activity against EV71 infected in RD cells after 24 hrs by luciferase assay. Particulars: Enterovirus A. Format: functional, organism-based.
Data set [3] deals with T1, Peptidyl-prolyl cis-trans isomerase A. As to the kind of experiment: Inhibition of CypA (unknown origin) assessed as peptidyl-prolyl cis-trans isomerase activity at 10 uM using N-succinyl-Ala-Ala-Pro-Phe-p-nitroanilide as substrate by spectrophotometry.
Target sequence in this assay (P62937 whole entry, looked up): as the sequence (P62937 whole entry) above
Data set [4] in a line: Retention time of the compound by HPLC analysis. Format: physicochemical.
Data set [5] is described as follows: Cytotoxicity against human RD cells after 24 hrs by WST-1 assay. Format: cell-based.
The subject of data set [6] is Enterovirus A71. As to the kind of experiment: Antiviral activity against EV71. To be noted: Enterovirus A. Format: functional, organism-based.
Data set [7] concerns Enterovirus A71. As to the kind of experiment: Antiviral activity against EV71 infected in RD cells assessed as decrease in viral RNA level at 5 uM after qRT-PCR analysis. Format: functional. Particulars: Enterovirus A, read-out: INH. The procedure, abridged:
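Cells are infected with wild-type or S243P mutant EV71 and treated at 5 μM. Viral RNA is reported as a percentage of untreated control cells, with GAPDH mRNA as internal control. Each point is the average of three replicates.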

Data set [8] deals with Enterovirus A71. As to the kind of experiment: Antiviral activity against EV71 infected in RD cells at 0.08 uM after 24 hrs by luciferase assay in presence of NK-1.8K. Format: functional, organism-based.
Data set [9] relates to Enterovirus A71. As to the kind of experiment: Antiviral activity against EV71 infected in RD cells at 0.08 uM after 24 hrs by luciferase assay in presence of NITD008. Format: functional, organism-based.
For data set [10], the system named is Enterovirus A71. As to the kind of experiment: Antiviral activity against EV71 infected in RD cells at 0.31 to 5 uM after 24 hrs by luciferase assay in presence of NITD008. Format: functional.
The subject of data set [11] is Enterovirus A71. As to the kind of experiment: Potency index, Ratio of EC50 for cyclosporin A to EC50 for compound for antiviral activity against EV71. Format: functional.
Data set [12] has as its system Enterovirus A71. As to the kind of experiment: Antiviral activity against EV71 infected in RD cells at 0.31 to 5 uM after 24 hrs by luciferase assay in presence of NK-1.8K. Format: functional.
Data set [13] relates to Enterovirus A71. As to the kind of experiment: Antiviral activity against EV71 infected in RD cells assessed as decrease in viral protein1 level by western blot analysis. Format: functional, organism-based. The essentials:
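EV71 VP1 protein detected by western blot in a dose series of 5, 1, 0.2 and 0.04 μM. NITD008 at 5 μM serves as positive control.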

The nature of data set [14]: Cytotoxicity against ICR mouse B spleen cells assessed as inhibition of cell proliferation after 72 hrs by MTT assay. Format: cell-based.
The nature of data set [15]: Cytotoxicity against ICR mouse T spleen cells assessed as inhibition of cell proliferation after 72 hrs by MTT assay. Format: cell-based. The essentials:
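Proliferation of T and B spleen cells, each from one mouse, run as triplicate sets per assay. IC50 is the mean ± SD of three experiments.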

As to `O=C(NC(=O)c1c(O)cccc1O)NC1c2ccccc2C2CCCCC21` (racemic), in [1] (read-out: IC50), the half-inhibitory concentration (IC50) was determined as 10 µM. This compound also came in with a concentration for a half-maximal effect (EC50) in the data set on Enterovirus A71 [2] of 4.31 µM. Also, the inhibition in data set [3] was found to be 27.6%. In addition, the Retention_time in [4] was 5.41 min. The compound further yielded a cytotoxic concentration (CC50) at 24 h in data set [5] of over 25 µM.
Take `O=C(NC(=O)c1c(O)cccc1O)NC1c2ccc(F)cc2-c2ccc(F)cc21` (centres undefined): the IC50 in [1] (read-out: IC50) is 10.3 µM. The response in the data set with Enterovirus A71 [2] was half-maximal at 1.08 µM (EC50). The compound further displayed a Retention_time in data set [4] of 4.94 min. In data set [5], the 50% cytotoxic concentration (CC50) at 24 h was over 25 µM.
The like results for `O=C(NC(=O)c1ccccc1F)NC1c2ccccc2-c2cc(F)ccc21` (centres undefined) were, in that order, 10.3 µM, 2.11 µM, 6.15 min and over 10 µM.
Take `CCOC(=O)/C=C/[C@H](C[C@@H]1CCNC1=O)NC(=O)[C@@H](CC(=O)[C@@H](NC(=O)c1cc(C)on1)C(C)C)Cc1ccc(F)cc1`: the EC50 with Enterovirus A71 [6] is 0.014 µM.
For `C/C=C/C[C@@H](C)[C@@H](O)[C@H]1C(=O)N[C@@H](CC)C(=O)N(C)CC(=O)N(C)[C@@H](CC(C)C)C(=O)N[C@@H](C(C)C)C(=O)N(C)[C@@H](CC(C)C)C(=O)N[C@@H](C)C(=O)N[C@H](C)C(=O)N(C)[C@@H](CC(C)C)C(=O)N(C)[C@@H](CC(C)C)C(=O)N(C)[C@@H](C(C)C)C(=O)N1C` [CYCLOSPORINE], the 50% effective concentration (EC50) in the data set with Enterovirus A71 [2] amounted to 3.66 µM.
As to `O=C(NC(=O)c1ccc(O)cc1O)NC1c2ccccc2-c2ccccc21`, the half-maximal inhibitory concentration (IC50) in [1] (read-out: IC50) came out at 10 µM. The compound also registered an EC50 in the data set on Enterovirus A71 [2] of over 25 µM. The inhibition in data set [3] amounted to 21.4%. For the same compound, the Retention_time in data set [4] came out at 5.44 min. The compound further had a CC50 at 24 h in data set [5] of over 25 µM.
Take `O=C(NC(=O)c1c(O)cccc1O)NC1c2ccccc2-c2cc(F)ccc21` (centres undefined): the inhibition at 5 µM in the data set on Enterovirus A71 [7] came to 3%. The result with Enterovirus A71 [8] and in the data set with Enterovirus A71 [9] was inactive. In addition, the IC50 in data set [1] (read-out: IC50) stood at 2.76 µM. The compound further came in with a concentration for a half-maximal effect (EC50) in the data set with Enterovirus A71 [2] of 0.37 µM. In addition, the “%max” value in the data set with Enterovirus A71 [10] and in the data set on Enterovirus A71 [12] was 20% throughout. The “Ratio EC50” value in the data set on Enterovirus A71 [11] was 9.9. The same compound had a Retention_time in [4] of 8.07 min. This compound also showed a CC50 at 24 h in data set [5] of over 25 µM. Also, in the data set with Enterovirus A71 [13], the inhibition entry is “Dose-dependent effect”.
Consider `O=C(Cc1ccccc1F)NC(=O)NC1c2ccccc2-c2ccccc21`, for which the IC50 in data set [1] (read-out: IC50) worked out at 10 µM. In addition, the EC50 in the data set on Enterovirus A71 [2] is over 10 µM. Further, the inhibition in data set [3] amounted to 16.9%. The compound further yielded a Retention_time in [4] of 6.05 min. The CC50 at 24 h in data set [5] was over 50 µM.
As for `O=C(NC(=O)c1ccccc1F)NC1c2ccccc2-c2cccc(F)c21` (centres undefined), the IC50 in data set [1] (read-out: IC50) was found to be 10.4 µM. This compound also registered a half-maximal effective concentration (EC50) in the data set with Enterovirus A71 [2] of 0.66 µM. The Retention_time in [4] was found to be 6.02 min. The compound also had a half-maximal cytotoxic concentration (CC50) at 24 h in data set [5] of over 25 µM.
As for `O=C(NC(=O)c1cc(O)cc(O)c1)NC1c2ccccc2-c2ccccc21`, in data set [1], the 50% inhibitory concentration (IC50) result is given as “Not Active”. The EC50 with Enterovirus A71 [2] is over 25 µM. In data set [4], this compound displayed a Retention_time of 7.88 min. The same compound came in with a CC50 at 24 h in data set [5] of over 25 µM.
Regarding `Cc1ccc2c(c1)-c1ccccc1C2NC(=O)NC(=O)c1ccccc1F` (centres undefined), the IC50 in data set [1] (read-out: IC50) came to 10 µM. This compound also registered an EC50 in the data set with Enterovirus A71 [2] of 0.92 µM. In addition, the inhibition in data set [3] amounted to 28.7%. Besides, the Retention_time in data set [4] turned out to be 8.84 min. In addition, the CC50 at 24 h in data set [5] is over 10 µM.
`O=C(NC(=O)c1ccccc1F)NC1c2ccccc2-c2ccccc21`: the concentration for half-maximal inhibition (IC50) in data set [14] and in data set [15] was over 100 µM in each case. In the data set on Enterovirus A71 [2], this compound had an EC50 of 1.07 µM. In addition, the CC50 at 24 h in data set [5] is over 20 µM.
In the case of `O=C(NC(=O)c1c(O)cccc1O)NC1c2ccccc2-c2cc(Cl)ccc21` (centres undefined), the half-maximal inhibitory concentration (IC50) in data set [1] (read-out: IC50) amounted to 1.22 µM. The compound also returned an EC50 in the data set with Enterovirus A71 [2] of 0.46 µM. The compound also registered a Retention_time in data set [4] of 4.19 min. The CC50 at 24 h in data set [5] is over 25 µM.
Take `O=C(NC(=O)c1cc(F)ccc1O)NC1c2ccccc2-c2ccccc21`: the IC50 in data set [1] (read-out: IC50) turned out to be 10 µM. In the data set on Enterovirus A71 [2], this compound gave a 50% effective concentration (EC50) of 3.78 µM. Besides, in [3], the inhibition turned out to be 27.7%. In [4], this compound registered a Retention_time of 8.91 min. In data set [5], this compound returned a CC50 at 24 h of over 25 µM.
In the case of `O=C(NC(=O)c1ccccc1F)NC1c2ccccc2-c2cc(Cl)ccc21` (centres undefined), the IC50 in [1] (read-out: IC50) was 10.8 µM. This compound gave an EC50 in the data set on Enterovirus A71 [2] of 3.34 µM. In [4], this compound had a Retention_time of 6.6 min. The compound also yielded a half-maximal cytotoxic concentration (CC50) at 24 h in data set [5] of over 25 µM.
`O=C(NCc1ccccc1F)NC1c2ccccc2-c2ccccc21`: the concentration for half-maximal inhibition (IC50) in data set [1] (read-out: IC50) amounted to 10 µM. In addition, the EC50 with Enterovirus A71 [2] was over 25 µM. Moreover, the inhibition in data set [3] stood at 17.8%. The compound also returned a Retention_time in [4] of 5.57 min. This compound gave a CC50 at 24 h in data set [5] of over 25 µM.
On to `O=C(NC(=O)c1c(O)cccc1O)NC1c2ccccc2-c2ccccc21`, for which the IC50 is 51.9 µM in [14] and 33 µM in [15]. This compound also showed an EC50 in the data set with Enterovirus A71 [2] of 3.36 µM. Moreover, the CC50 at 24 h in data set [5] is over 20 µM.
With `O=C(NC(=O)c1c(O)cccc1O)NC1c2ccccc2-c2cc3ccccc3cc21` (centres undefined), the IC50 in [1] (read-out: IC50) was found to be 10 µM. Also, the EC50 in the data set on Enterovirus A71 [2] stood at 1.92 µM. Also, in data set [3], the inhibition stood at 39.1%. In data set [4], this compound yielded a Retention_time of 5.07 min. In data set [5], the CC50 at 24 h was over 25 µM.
For `O=C(NC(=O)c1c(O)cccc1O)NC1c2ccccc2-c2cccc(F)c21` (centres undefined), in data set [1] (read-out: IC50), the half-inhibitory concentration (IC50) is 0.94 µM. This compound returned a 50% effective concentration (EC50) in the data set with Enterovirus A71 [2] of 1.13 µM. In [4], this compound showed a Retention_time of 4.7 min. In addition, the cytotoxic concentration (CC50) at 24 h in data set [5] is over 25 µM.
On to `O=C(NCc1c(O)cccc1O)NC1c2ccccc2-c2ccccc21`, for which, in [1] (read-out: IC50), the half-maximal inhibitory concentration (IC50) came out at 10 µM. The half-maximal effective concentration (EC50) in the data set on Enterovirus A71 [2] is over 10 µM. For the same compound, the inhibition in data set [3] came to 9.25%. The same compound gave a Retention_time in data set [4] of 5.37 min. The CC50 at 24 h in data set [5] was over 25 µM.
`Cc1ccc2c(c1)-c1ccccc1C2NC(=O)NC(=O)c1c(O)cccc1O` (centres undefined): in [1] (read-out: IC50), the half-maximal inhibitory concentration (IC50) worked out at 11.6 µM. The same compound came in with a concentration for a half-maximal effect (EC50) in the data set on Enterovirus A71 [2] of 2.72 µM. The Retention_time in data set [4] is listed as 4.42 min. In addition, in data set [5], the CC50 at 24 h was over 25 µM.
`O=C(NC(=O)c1c(F)cccc1F)NC1c2ccccc2-c2ccccc21` returned a concentration giving a half-maximal response (EC50) in the data set on Enterovirus A71 [2] of 5.85 µM. For the same compound, the CC50 at 24 h in data set [5] was over 20 µM.
In the data set with Enterovirus A71 [2], `O=C(NC(=O)c1c(O)cccc1O)NC1c2ccccc2-c2cc(C(F)(F)F)ccc21` (centres undefined) had a concentration giving a half-maximal response (EC50) of over 10 µM. In [3], the inhibition came to 20.3%. In data set [4], the Retention_time turned out to be 5.68 min. In [5], this compound came in with a CC50 at 24 h of over 25 µM.
For `O=C(NC(=O)c1ccccc1F)NC1c2ccccc2C2CCCCC21` (racemic), the half-maximal inhibitory concentration (IC50) in [1] (read-out: IC50) came out at 10 µM. In the data set on Enterovirus A71 [2], a half-maximal effect (EC50) was put at 5.25 µM. Also, the inhibition in data set [3] was determined as 33.5%. Besides, the Retention_time in data set [4] is recorded as 9.04 min. The same compound registered a half-maximal cytotoxic concentration (CC50) at 24 h in data set [5] of over 25 µM.
